Assay results: ChEMBL document CHEMBL4014267, “Anti-inflammatory and Antiosteoporosis Flavonoids from the Rhizomes of Helminthostachys zeylanica” (J Nat Prod, 2017)
Calls of active or inactive are those of the source. The calls are words filed in the database; no cut-off is given here.

Legend:
Assay type in all cases: functional, cell-based
RAW264.7 [1] = experiment: Osteoblastogenic activity in mouse […] cells at 10 uM
BV-2 = experiment: Antiinflammatory activity in mouse BV2 cells assessed as inhibition of LPS-induced nitric oxide production after 24 hrs by Griess assay; settings: BV-2, 24 h
Method in brief: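 Murine BV2 microglia were grown in DMEM with 5% FBS and stimulated with LPS (0.5 μg/mL). NO was read as nitrite accumulated in the medium 24 h after stimulation, using Griess reagent.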

RAW264.7 [2] = experiment: Antiosteoporotic activity in mouse RAW264.7 cells assessed as inhibition of RANKL-induced osteoclast differentiation after 4 to 5 days by TRAP assay
Method in brief: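 RAW264.7 macrophages were differentiated for 4−5 days in DMEM with 100 ng/mL recombinant murine RANKL, alone or with test agent at 1, 3, 10 or 20 μM. Cells were then fixed and TRAP activity was read with a p-nitrophenylphosphate reaction buffer.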

Row | Structure (SMILES) | Activity (RAW264.7 [1]) | IC50 (BV-2) [µM] | IC50 (RAW264.7 [2]) [µM]
1 | C=C1CCCC(C)(C)[C@H]1Cc1c(OC)cc2oc(-c3ccc(O)c(O)c3)c(OC)c(=O)c2c1O | inactive | 6.7 | 3.2
2 | CC1=CCCC(C)(C)C1Cc1c(O)cc(/C=C/c2ccc(O)cc2)cc1O (stereo not drawn) | – | 6.2 | –
3 | C=C1CCCC(C)(C)[C@H]1Cc1c(OC)cc2oc(-c3ccc(O)c(O)c3)cc(=O)c2c1O | Active | 8.1 | 1.8
4 | CC1=CCCC(C)(C)C12Cc1c(c(O)cc3oc4c(=O)c5c(O)cc(O)cc5oc4c13)O2 (stereo not drawn) | inactive | 18 | 4.5
5 | CC1(C)CCC[C@]2(C)Oc3c(O)cc4oc5c(=O)c6c(O)cc(O)cc6oc5c4c3C[C@H]12 | inactive | 7 | 3.5
6 | CC1(C)CCC[C@@]2(C)Oc3c(c(O)cc4oc(-c5ccc(O)c(O)c5)cc(=O)c34)C[C@H]12 | inactive | 24.1 | > 10
7 | CC1(C)CCC[C@]2(C)Oc3c(c(O)cc4oc(-c5ccc(O)c(O)c5)cc(=O)c34)C[C@H]12 | inactive | 19.7 | 4.6
8 | C=C1CCCC(C)(C)[C@H]1Cc1c(O)cc2oc(-c3ccc(O)c(O)c3)cc(=O)c2c1O | – | 6.5 | –
9 | O=c1c(-c2ccc(O)cc2)coc2cc(O)cc(O)c12 [GENISTEIN] | – | – | 11.4
10 | S=C(S)N1CCCC1 [PYRROLIDINE DITHIOCARBAMATE] | – | 10.8 | –
11 | CC1(C)CC=C[C@]2(C)Oc3c(O)cc4oc5c(=O)c6c(O)cc(O)cc6oc5c4c3C[C@H]12 [UGONIN O] | inactive | 7.7 | 3.3
12 | CC1=CCCC(C)(C)C1Cc1c(O)c(O)cc2oc3c(=O)c4c(O)cc(O)cc4oc3c12 (stereo not drawn) [UGONIN M] | inactive | 10.1 | 2.5
